Converted amounts (≈) assume the structure as drawn.
How the values were obtained:
[1] = test system: S. aureus biofilms (MSSA and two MRSA strains); test: MBEC, summarised over the S. aureus strains; format: cell-based, Staphylococcus aureus; conditions: TSB; range as stated in text (Table 1, Table SI-1)
[2] = test system: MRSA (USA300 LAC); test: Minimum inhibitory concentration, broth microdilution; format: cell-based; conditions: Staphylococcus aureus
[3] = test system: MSSA (29213); test: as above; format: cell-based; conditions: Staphylococcus aureus
[4] = test system: S. aureus strain 29213; test: Resistance evolution experiment; format: cell-based, Staphylococcus aureus; conditions: 14 day period, strain 29213, daily passage from 1/2 MIC well
Outline: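 An MIC assay on strain 29213 was repeated daily for 14 days, each incubated 24 h at 37 °C. Colonies from TSA were suspended in PBS to OD600 0.1 and diluted 1:100 in Mueller–Hinton broth. Inoculum was added to 2-fold serial dilutions of test compound in MHB. MIC was the lowest concentration with no growth by OD600.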

[5] = test system: MRSA USA300 LAC biofilms; test: Murine skin wound excisional biofilm model; format: in vivo, C57BL/6 mice; conditions: topical 0.05%, 5 h; not statistically significant
[6] = test system: MRSA (USA400 MW2); test: Minimum inhibitory concentration, broth microdilution; format: cell-based; conditions: Staphylococcus aureus
[7] = test system: MRSA USA400 MW2 biofilms; test: Confocal microscopy of biofilms, SYTO 9/PI live/dead staining; format: cell-based, Staphylococcus aureus; conditions: 80 μM, 5 h treatment in TSB, 48 h biofilms, SYTO 9/PI fluorescence
Outline: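 USA400 MW2 grown in TSB with shaking at 37 °C to stationary phase, then adjusted in TSB to 1 × 10^7 CFU/mL. Eight-well chambered coverglass coated with 50 μg/mL fibronectin for 30 min at room temperature and PBS-washed twice. Biofilms grown statically, humidified, 37 °C, 48 h, then PBS-washed twice. Stained with SYTO 9 (all cells) and PI (dead cells) in TSB; 10× compound solution added.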

SMILES	MBEC range over the S. aureus strains [1] [µM]	MIC [2] [µM]	MIC [3] [µM]	fold increase in MIC over serial passage [4] [fold]	fold reduction in median CFU/wound compared to untreated mice [5] [fold]	MIC [6] [µM]	viable biofilm bacteria [7] [%]
CN[C@H]1C(=O)N[C@@H]2Cc3ccc(cc3)Oc3cc4cc(c3O[C@@H]3O[C@H](C(=O)O)[C@@H](O)[C@H](O)[C@H]3NC(=O)CCCCCCCCC(C)C)Oc3ccc(cc3Cl)[C@@H](O)[C@@H]3NC(=O)[C@H](NC(=O)[C@@H]4NC(=O)[C@@H](NC2=O)c2cc(cc(O)c2Cl)Oc2cc1ccc2O)c1ccc(O)c(c1)-c1c(O[C@H]2O[C@H](CO)[C@@H](O)[C@H](O)[C@@H]2O)cc(O)cc1[C@@H](C(=O)NCCCN(C)C)NC3=O [dalbavancin]	8 to 20	–	–	–	–	–	–
CN[C@H](CC(C)C)C(=O)N[C@H]1C(=O)N[C@@H](CC(N)=O)C(=O)N[C@H]2C(=O)N[C@H]3C(=O)N[C@H](C(=O)N[C@H](C(=O)O)c4cc(O)cc(O)c4-c4cc3ccc4O)[C@H](O[C@H]3C[C@](C)(N)[C@@H](O)[C@H](C)O3)c3ccc(c(Cl)c3)Oc3cc2cc(c3O[C@@H]2O[C@H](CO)[C@@H](O)[C@H](O)[C@H]2O[C@H]2C[C@](C)(NCc3ccc(-c4ccc(Cl)cc4)cc3)[C@@H](O)[C@H](C)O2)Oc2ccc(cc2Cl)[C@H]1O [Oritavancin]	12 to 32	–	–	–	–	–	–
CN[C@H](CC(C)C)C(=O)N[C@H]1C(=O)N[C@@H](CC(N)=O)C(=O)N[C@H]2C(=O)N[C@H]3C(=O)N[C@H](C(=O)N[C@H](C(=O)O)c4cc(O)cc(O)c4-c4cc3ccc4O)[C@H](O)c3ccc(c(Cl)c3)Oc3cc2cc(c3O[C@@H]2O[C@H](CO)[C@@H](O)[C@H](O)[C@H]2O[C@H]2C[C@](C)(N)[C@H](O)[C@H](C)O2)Oc2ccc(cc2Cl)[C@H]1O [V, vancomycin]	–	0.5 (≈ 0.725 µg/mL)	0.5 (≈ 0.725 µg/mL)	4	6	0.5 (≈ 0.725 µg/mL)	65
